# Laboratory results as given in ChEMBL document CHEMBL1123672, “Structure-activity relationships of sparsomycin and its analogues. Inhibition of peptide bond formation in cell-free systems and of L1210 and bacterial cell growth” (J Med Chem, 1987).
# pEC50, pIC50: −log10 of the molar value.
# What was measured:
# Escherichia coli [1] = assay: Ability to inhibit the peptide bond formation by puromycin reaction in Escherichia coli was determined; type: functional; conditions: read-out: ED50 (the source's name)
# Escherichia coli [2] = assay: Ability to inhibit the phenylalanine synthesis in Escherichia coli was determined; type: functional; conditions: read-out: ED50 (the source's name)
# Method in brief: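 Poly(U)-directed [³H]Phe polymerization with E. coli MRE600 ribosomes ([…]) and S-100. The reaction was started with 30 μM [³H]Phe and run 30 min at 37 °C. TCA-insoluble counts were taken on glass-fiber filters. Averages of three experiments.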
# Escherichia coli [3] = assay: Ability to inhibit the peptide bond formation by fragment reaction in Escherichia coli was determined; type: functional; conditions: read-out: ED50 (the source's name)
# Method in brief: (§1)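 Fragment reaction: ribosomes (1 mg/mL, from E. coli MRE600 or S. cerevisiae Y166) in 150 μL of 33 mM Tris-HCl pH 7.4, 270 mM KCl, 13 mM Mg acetate, with 2 mM puromycin, 1 pmol N-acetyl-[³H]Leu-ACCAC(U) donor (ribonuclease T1 fragment of N-acetyl-[³H]Leu-tRNA), 33% methanol and test drug; no mRNA or small subunit. Values are averages of three experiments.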
# L1210 = assay: Ability to inhibit the colony formation of leukemia L1210 cells in agar medium (0.3%) was determined; type: functional; conditions: Mus musculus, read-out: ID50 (the source's name)
# [4] = system: Saccharolobus solfataricus; assay: Ability to inhibit the phenylalanine synthesis in Sulfolobus solfataricus was determined; type: functional; conditions: read-out: ED50 (the source's name)
# Saccharomyces cerevisiae [5] = assay: Ability to inhibit the peptide bond formation by fragment reaction in Saccharomyces cerevisiae was determined; type: functional; conditions: read-out: ED50 (the source's name); method in brief: as §1
# Saccharomyces cerevisiae [6] = assay: Ability to inhibit the phenylalanine synthesis in Saccharomyces cerevisiae was determined; type: functional; conditions: read-out: ED50 (the source's name)
# Method in brief: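 Yeast (S. cerevisiae Y166) ribosomes and S-100 in the same poly(U)/[³H]Phe mix as the E. coli assay, with 20 mM creatine phosphate and 50 μg/mL creatine phosphokinase as the energy system. Incubation was 30 min at 30 °C. Cold 10% TCA precipitate was filter-counted. Averages of three experiments.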
# [7] = Ability to inhibit the bacterial growth of Escherichia coli (MRE600) by 50% was determined.; type: functional; parameters: reference not given here
# [8] = Effect of 2-propanol on inhibition of the fragment reaction in the presence of 10 uM of compound was determined from Expt-A
# Method in brief: (§2)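 Solvent comparison: the fragment reaction (ribosomes with puromycin acceptor and N-acetyl-[³H]Leu-ACCAC(U) donor, in Tris-HCl pH 7.4/KCl/Mg acetate buffer) was run with methanol, ethanol, 2-propanol or butanol as the required organic solvent. Read-out is percent inhibition at the fixed drug level given in each line; series A and B are separate experiments.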
# [9] = Effect of 2-propanol on inhibition of the fragment reaction in the presence of 20 uM of compound was determined from Expt-B; method in brief: as §2
# [10] = Effect of butanol on inhibition of the fragment reaction in the presence of 10 uM of compound was determined from Expt-A; method in brief: as §2
# [11] = Effect of ethanol on inhibition of the fragment reaction in the presence of 10 uM of compound was determined from Expt-A; method in brief: as §2
# [12] = Effect of ethanol on inhibition of the fragment reaction in the presence of 20 uM of compound was determined from Expt-B; method in brief: as §2
# [13] = Effect of methanol on inhibition of the fragment reaction in the presence of 10 uM of compound was determined from Expt-A; method in brief: as §2
# [14] = Effect of methanol on inhibition of the fragment reaction in the presence of 20 uM of compound was determined from Expt-B; method in brief: as §2
# [15] = Ability to inhibit the bacterial growth of Escherichia coli (MRE600) by 50% was determined Activity represent the ratio of ED50 of sparsomycin to the ED50 of the compound; type: functional
# Method in brief: (§3)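 Liquid culture: E. coli MRE600 was grown in LB plus 0.2% glucose to A560 0.1, then 1-mL aliquots were incubated with drug 4 h at 37 °C. Growth was stopped with 0.1% sodium azide and A550 read; drug-free medium counts as 100%. ED50 (μM) is the dose giving 50% growth; the value reported is sparsomycin ED50/analogue ED50.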
# [16] = (§4) Effect of 2-propanol on inhibition of the fragment reaction in the presence of 10 uM of compound was determined; method in brief: as §2
# [17] = (§5) Effect of butanol on inhibition of the fragment reaction in the presence of 10 uM of compound was determined; method in brief: as §2
# [18] = (§6) Effect of ethanol on inhibition of the fragment reaction in the presence of 10 uM of compound was determined; method in brief: as §2
# [19] = (§7) Effect of methanol on inhibition of the fragment reaction in the presence of 10 uM of compound was determined; method in brief: as §2
# [20] = Ability to inhibit the growth of Escherichia coli (MRE600) by 50% was determined. Activity represent the ratio of ED50 of sparsomycin to the ED50 of the compound; type: functional; method in brief: as §3
# [21] = Effect of ethanol on inhibition of the fragment reaction in the presence of 200 uM of compound was determined
# [22] = Effect of methanol on inhibition of the fragment reaction in the presence of 200 uM of compound was determined
# [23] = Effect of 2-propanol on inhibition of the fragment reaction in the presence of 200 uM of compound was determined
# [24] = as §5; type: functional; conditions: in the assay text read “100 uM” for “10 uM”; method in brief: as §2
# [25] = as §4; type: functional; conditions: in the assay text read “100 uM” for “10 uM”; method in brief: as §2
# [26] = as §6; type: functional; conditions: in the assay text read “100 uM” for “10 uM”; method in brief: as §2
# [27] = as §7; type: functional; conditions: in the assay text read “100 uM” for “10 uM”; method in brief: as §2
SMILES,pEC50 (Escherichia coli [1]),pEC50 (Escherichia coli [2]),pEC50 (Escherichia coli [3]),pIC50 (L1210),pEC50 [4],pEC50 (Saccharomyces cerevisiae [5]),pEC50 (Saccharomyces cerevisiae [6]),Ratio [7],other results
Cc1nc(O)nc(O)c1/C=C/C(=O)N[C@@H](CO)C[S@@+]([O-])CCl,6.19,3.35,5.12,6.54,2.30,4.77,3.66,0.55,
CSCSC[C@@H](CO)NC(=O)/C=C/c1c(C)nc(O)nc1O,3.00,2.70,3.00,3.52,,3.26,2.70,0.01,
CSC[S+]([O-])CC(CO)NC(=O)/C=C\c1cnc(O)nc1O (stereo not drawn),,,,,,,,0.47,
CSC[S+]([O-])CC(CO)NC(=O)/C=C/c1cnc(O)nc1O (stereo not drawn),4.30,3.22,4.52,4.90,,4.30,3.00,0.27,
CSC[S@+]([O-])C[C@H](CO)NC(=O)/C=C/c1c(C)[nH]c(=O)[nH]c1=O,7.00,5.07,5.49,6.40,3.05,5.55,5.28,1,Inhibition [8]: 64%; Inhibition [9]: 76%; Inhibition [10]: 86%; Inhibition [11]: 91%; Inhibition [12]: 92%; Inhibition [13]: 57%; Inhibition [14]: 64%
Cc1nc(O)nc(O)c1/C=C/C(=O)N[C@@H](CO)C[S@+]([O-])CCl,2.30,2.70,2.30,4.52,2.30,2.30,2.60,0.01,
Cc1nc(O)nc(O)c1/C=C/C(=O)NC(CO)CSC[S+](C)[O-] (stereo not drawn),3.80,2.70,3.12,3.74,,3.46,2.70,,Ratio [15]: 0.4
CCC[S+]([O-])CC(CO)NC(=O)/C=C/c1c(C)nc(O)nc1O (stereo not drawn),6.64,3.85,5.35,6.12,3.00,5.21,4.38,0.3,
Cc1nc(O)nc(O)c1/C=C/C(=O)NC(CO)C[S+]([O-])CSCc1ccccc1 (stereo not drawn),6.89,6.22,5.12,6.96,4.22,5.59,6.22,1,Inhibition [16]: 20%; Inhibition [17]: 54%; Inhibition [18]: 29%; Inhibition [19]: 25%
CSC[S@+]([O-])C[C@@H](CO)NC(=O)/C=C/c1c(C)nc(O)nc1O,4.40,2.70,3.00,3.52,,3.19,2.70,0.32,
CSCSC[C@H](CO)NC(=O)/C=C/c1c(C)nc(O)nc1O,5.15,2.70,3.26,4.89,,3.82,2.70,,Ratio [20]: 1.8
CCCCCCCCSC[S+]([O-])CC(CO)NC(=O)/C=C/c1c(C)nc(O)nc1O (stereo not drawn),6.60,5.80,4.22,7.00,,3.52,5.89,2.5,Inhibition [21]: 30%; Inhibition [22]: 42%; Inhibition [23]: 6%
CSC[S@@+]([O-])C[C@H](CO)NC(=O)/C=C/c1c(C)[nH]c(=O)[nH]c1=O,4.89,2.70,3.15,5.24,,4.19,2.70,0.92,
CCCCCCCCCC[S+]([O-])CC(CO)NC(=O)/C=C/c1c(C)nc(O)nc1O (stereo not drawn),7.10,5.74,2.30,6.85,4.52,3.15,6.70,3.6,inhibition [24]: 15%; inhibition [25]: 12%; inhibition [26]: 35%; inhibition [27]: 44%
CSC[S@@+]([O-])C[C@@H](CO)NC(=O)/C=C/c1c(C)[nH]c(=O)[nH]c1=O (racemic),4.00,2.70,3.00,3.52,,3.00,2.70,0.01,
